Compounds with a hit are over-represented: about 1.5% of the library has one in this group of screens.
procasp3 activ – activates human procaspase-3. recombinant procaspase-3 D3A, Ac-DEVD-pNA absorbance 405 nm. activation, % at 8.5 µM. P42574. 330,000 tested, 0.11% active;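 active = activation above the mean of all tested compounds plus 3 SD, cut at about 21% in these data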;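 also: 0% = DMSO alone and 100% = DMSO wells spiked with extra 5 µM PC-3 D3A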
Target sequence (P42574 whole entry D9A/D28A/D175A): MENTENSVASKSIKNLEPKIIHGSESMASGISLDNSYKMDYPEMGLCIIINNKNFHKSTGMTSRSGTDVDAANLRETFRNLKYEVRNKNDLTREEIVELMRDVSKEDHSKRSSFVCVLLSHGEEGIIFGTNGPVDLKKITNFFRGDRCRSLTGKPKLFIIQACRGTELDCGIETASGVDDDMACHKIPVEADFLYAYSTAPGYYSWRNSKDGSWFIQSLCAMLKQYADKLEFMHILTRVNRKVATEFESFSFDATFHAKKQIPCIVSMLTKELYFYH
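assay system = Procaspase-3 D3A mutant | signal = absorbance at 405 nm, 0 and 120 min | times = 1 h preincubation plus 2 h reaction at 25 °C | repeats = single replicate | read-out = % activation between DMSO and enzyme-spiked controls | medium = Zinc-free HEPES saline buffer with Triton X-100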
bovine MsrA act – bovine methionine sulfoxide reductase A activation | 360,000 tested, 0.3% active | purified bovine MsrA, absorbance read-out | AID 602163 | activation, % at 10.6 µM; in the data active = activation above about 7.5%;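 also: 0% = vehicle and 100% = reference activator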
MsrA inhibitor – bovine MsrA inhibition. purified bovine MsrA, absorbance read-out. inhibition, % at 15.5 µM. 360,000 tested, 0.75% active; in the data active = inhibition above about 4.5%;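 also: 0% = vehicle wells with enzyme and 100% = reference inhibitor wells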
proCasp7 act – activates human procaspase-7, counter-screen for procaspase-3 activators; recombinant procaspase-7, Ac-DEVD-pNA absorbance 405 nm; D23A/D198A/D206A triple mutant, cannot self-cleave; scale: DMSO 0, 5 µM enzyme 100; activation, % at 8.5 µM; 330,000 tested, 0.093% active; AID 463210;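 active = percent activation above the screen-wide mean plus 3 SD, cut at about 25% in these data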
Target sequence (P55210 whole entry D23A/D198A/D206A): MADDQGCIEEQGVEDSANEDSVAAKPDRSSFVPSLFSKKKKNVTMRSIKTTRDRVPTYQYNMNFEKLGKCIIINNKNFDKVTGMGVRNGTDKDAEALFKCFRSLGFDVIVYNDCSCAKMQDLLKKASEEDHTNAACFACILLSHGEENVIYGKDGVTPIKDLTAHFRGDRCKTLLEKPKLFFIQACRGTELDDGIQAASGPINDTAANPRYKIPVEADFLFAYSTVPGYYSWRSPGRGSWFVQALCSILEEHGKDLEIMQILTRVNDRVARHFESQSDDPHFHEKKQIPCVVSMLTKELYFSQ
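Test system: Procaspase-7 triple mutant (PC-7 D3A). Also added: Ac-DEVD-pNA substrate, 400 µM as added. Schedule: 1 h enzyme–compound preincubation and 2 h substrate reaction, both 25 °C. Signal: p-Nitroaniline absorbance at 405 nm, read at 0 and 120 min. Control set: low DMSO alone, high DMSO plus 5 µM PC-7.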
TbMetRS inhib – Trypanosoma brucei MetRS inhibition; inhibition, % at 11.9 µM; purified T. brucei MetRS, ATP depletion, Kinase-Glo luminescence; 360,000 tested, 0.4% active;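 active = inhibition above a per-plate cutoff of the control wells' mean inhibition plus 3 SD, cut at about 5.5% in these data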;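 also: 0% = DMSO wells median and 100% = median of wells with control inhibitor compound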
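Material – parasite MetRS enzyme · Medium – HEPES-MgCl2-KCl buffer plus DTT, spermine, BSA, pyrophosphatase · Reagent – ATP, methionine and E. coli bulk tRNA substrates · Times – 15 min enzyme-compound preincubation, 2 h reaction, 10 min detection, 25 °C · Measured by – luminescence of leftover ATP · Evaluation – percent inhibition relative to median high and low control wells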
PC3 dual counter – activates human procaspase-3, dual activator counter-screen; AID 493114; shares compounds with proCasp7 act; recombinant PC-3 D3A, Ac-DEVD-pNA absorbance 405 nm; aspartates 9, 28, 175 changed to alanine; 100% = enzyme control; activation, % at 8.5 µM; 290 tested, under 10 active;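 active = mean percent activation across triplicates above a set limit taken from the earlier primary procaspase-3 screen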;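 also: 0% = DMSO wells and 100% = DMSO wells with 5 µM added PC-3 D3A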
Procasp7 act – confirmation of dual procaspase activators: human procaspase-7 activation | shares compounds with proCasp7 act | recombinant procaspase-7, Ac-DEVD-pNA absorbance 405 nm; D23A/D198A/D206A mutant that cannot self-cleave | activation, % at 8.5 µM | 290 tested, under 10 active | AID 493115;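 active = mean activation above a set limit carried over from the earlier primary screen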;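 also: 0% = DMSO only and 100% = DMSO with added 5 µM PC-7 enzyme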
An asterisk follows results filed as active; nt = no result given.

SMILES | procasp3 activ | bovine MsrA act | MsrA inhibitor | proCasp7 act | TbMetRS inhib | PC3 dual counter | Procasp7 act
NS(=O)(=O)c1ccc(N2N=C(c3ccccc3)CC2c2cccc(Cl)c2)cc1 (centres undefined) | 39* | 2 | 2 | 44* | 0 | -31 | -33
CCN(CC)c1ccc(/C=N/NC(=O)c2nnn(-c3nonc3N)c2C(C)C)c(O)c1 | 59* | -4 | 4 | 44* | 0 | -30 | -35
COc1ccc2nc(-c3ccc(CN4CCC(c5nc6ccccc6[nH]5)CC4)cc3)c(-c3ccccc3)nc2c1 | nt | nt | -1 | nt | nt | nt | nt
Cc1cc(N/N=C/c2ccc(N(C)C)cc2)nc(NCc2ccccc2)n1 | 57* | 0 | 0 | 32* | -1 | -28 | -27
COc1ccc(N(C(=O)c2snc(C(N)=O)c2N)C(C(=O)NCc2ccc(F)cc2)c2ccc(C)o2)c(OC)c1 (centres undefined) | 5 | -3 | 1 | 26* | 0 | 2 | 2
COc1cc(/C=N/NC(=O)c2cc(-c3cccc(OC(C)C)c3)nc3ccccc23)ccc1O | -7 | -3 | 2 | 8 | 2 | nt | nt
COc1ccc(C(C(=O)NCc2ccccc2)N(C(=O)c2snc(C(N)=O)c2N)c2ccccc2OC)cc1OC (centres undefined) | 2 | 1 | 1 | 4 | 0 | nt | nt
COC(=O)[C@]12C[C@H](CC(=O)NCCCN3CCCC3=O)C(=O)N(Cc3ccccc3)C1=C[C@H](C(C)(C)C)O[C@@H]2C | nt | nt | 0 | nt | nt | nt | nt
Cn1c(=O)n(C)c2cc(/C=N/NC(=O)c3ccc(Cl)cc3Cl)ccc21 | -4 | -3 | 4 | 3 | 0 | nt | nt
C=CCNc1nc(N)c(C(=C(C#N)C#N)c2ccc(Br)cc2)s1 | 12 | -6 | -1 | 105* | 0 | -28 | -35
COCc1cc(C)nc2sc(C(=O)Nc3ccccc3C)c(N)c12 | 0 | -3 | 0 | -3 | 0 | nt | nt
CCCn1c(=N)c(S(=O)(=O)c2ccccc2)cc2c(=O)n3ccccc3nc21 | -26 | -1 | 0 | 42* | 1 | -30 | -33
CSc1nn(CCC#N)c(=O)[nH]c1=O | nt | nt | 0 | nt | nt | nt | nt
NC(=O)c1nsc(C(=O)N(c2ccccc2F)C(C(=O)NCc2ccccc2)c2ccc(O)cc2)c1N (centres undefined) | 18 | -3 | -1 | 34* | 0 | -28 | -36
Nc1ccc2ccc(N)cc2c1 | nt | nt | 1 | nt | nt | nt | nt
COc1ccc2nc(NC(=O)c3sc4nc(C)cc(C)c4c3N)sc2c1 | 21 | 0 | 0 | 71* | 0 | -29 | -36
CCN(CC)c1ccc(/C=N/NC(=S)NCc2ccc(OC)cc2)cc1 | 44* | -5 | 2 | 37* | 0 | -30 | -30
COc1ccccc1NC(=O)c1cnc(Nc2ccccc2OC)c2ccccc12 | 17 | -5 | 2 | 31* | -1 | -30 | -35
C[C@@H]1ON(C)[C@H]2C[C@H]3c4cc(-c5cc6ccccc6o5)ccc4CCN3C[C@@H]12 | nt | nt | 0 | nt | nt | nt | nt
CCOC(=O)C1=C(C)NC(C)=C(C(=O)OCC)C1/C=C/c1ccccc1OC | 15 | 5 | 1 | 29* | -1 | -28 | -23
CC(=O)N1C[C@@H](CO)[C@@H]2C[C@H]1c1ccccc1N2C | nt | nt | 1 | nt | nt | nt | nt
Oc1c(Cl)cc(Cl)cc1/C=N/NC(=S)NC1CC2C=CC1C2 (centres undefined) | 43* | -7 | 1 | 40* | -1 | -30 | -34
COc1cccc(-c2cc3nc(-c4ccccc4)cc(N4CCC5(CC4)OCCO5)n3n2)c1 | 32* | -1 | 1 | 38* | 0 | -30 | -37
Cc1ccccc1C(=O)N[C@@H](Cc1cccnc1)C(=O)N1CCC[C@H]1C(=O)NCCc1ccccc1Cl | nt | nt | 1 | nt | nt | nt | nt
CC1CC(C(F)(F)F)n2ncc(C(=O)O)c2N1 (centres undefined) | 12 | -2 | 0 | 10 | -1 | nt | nt
SMILES | procasp3 activ | bovine MsrA act | MsrA inhibitor | proCasp7 act | TbMetRS inhib | PC3 dual counter | Procasp7 act
CCC(CO)N=C1CC(C)(C)CC(=O)/C1=C(/O)CCCN1C(=O)c2ccccc2C1=O (centres undefined) | 0 | -6 | 0 | 8 | 1 | nt | nt
Cc1cc(C)c(S(=O)(=O)c2ccccc2)c(OC(=O)c2c(Cl)cc(Cl)cc2Cl)n1 | -1 | -5 | -1 | 26* | 0 | 2 | 3
Cc1cc2c(nc1C)CCCN2S(=O)(=O)c1cccs1 | nt | nt | 0 | nt | nt | nt | nt
c1ccc(N2CC3CCc4ccccc4C3=N2)cc1 (centres undefined) | 39* | -3 | 0 | 72* | 0 | -30 | -35
CCOC(=O)c1sc2c(c1C)C(c1cccs1)C1=C(CCCC1=O)N2 (centres undefined) | 23* | -1 | 0 | 40* | 0 | -29 | -35
O=c1c(-c2nnc(SCc3ccc(Cl)cc3Cl)o2)cccn1Cc1ccccc1 | 24* | 1 | 1 | 87* | -1 | -12 | -12
Cn1c(CC(=O)Nc2ccccc2F)nnc1SCC(=O)Nc1nncs1 | 0 | -3 | 0 | 38* | 0 | 3 | -1
Cc1ccc2c(c1)C(=O)c1ccccc1CS2=O (centres undefined) | 5 | 5 | 0 | 3 | -1 | nt | nt
O=C(Nc1nccs1)c1cc2c(s1)-c1ccccc1OC2 | 30* | -2 | 2 | 28* | 0 | -29 | -35
C=CCNC(=S)N/N=C/c1ccc(N(CC)Cc2ccccc2)cc1 | 24* | -7 | 2 | 37* | -1 | -19 | -14
COc1ccc(C2CC(c3ccccc3)=NN2c2ccc(S(N)(=O)=O)cc2)cc1 (centres undefined) | 28* | -1 | 2 | 51* | -1 | -28 | -35
O=C(O)c1ccccc1NS(=O)(=O)c1ccc(NN=Cc2ccc(F)cc2)c([N+](=O)[O-])c1 | -2 | -5 | nt | -2 | 0 | nt | nt
CCCCCN(C(=O)Cc1c(C)n(CCCCC)c2ccccc12)c1ccc(Oc2cccnc2)c(C)c1 | nt | nt | 0 | nt | nt | nt | nt
C[C@@H]1ON(C)[C@H]2C[C@H]3c4[nH]c5c(-c6ccccc6)cccc5c4CCN3C[C@@H]12 | nt | nt | 0 | nt | nt | nt | nt
CCN(CC)c1ccc(-c2nn3c(-c4ccccc4OC)nnc3s2)cc1 | -1 | -10 | nt | 33* | -1 | -31 | -36
